Source: ChEMBL document CHEMBL1132378, “Allosteric modulation of the adenosine A(1) receptor. Synthesis and biological evaluation of novel 2-amino-3-benzoylthiophenes as allosteric enhancers of agonist binding” (J Med Chem, 1999)

What was measured:
[1] = molecular target: T1, Adenosine receptor A1 (Rattus norvegicus) (UniProt P25099); assay: Enhancing activity at 10 uM PD 81,723 (100%) at Adenosine A1 receptor in rat brain cortex membranes; format: cell membranes
T1 sequence (whole entry): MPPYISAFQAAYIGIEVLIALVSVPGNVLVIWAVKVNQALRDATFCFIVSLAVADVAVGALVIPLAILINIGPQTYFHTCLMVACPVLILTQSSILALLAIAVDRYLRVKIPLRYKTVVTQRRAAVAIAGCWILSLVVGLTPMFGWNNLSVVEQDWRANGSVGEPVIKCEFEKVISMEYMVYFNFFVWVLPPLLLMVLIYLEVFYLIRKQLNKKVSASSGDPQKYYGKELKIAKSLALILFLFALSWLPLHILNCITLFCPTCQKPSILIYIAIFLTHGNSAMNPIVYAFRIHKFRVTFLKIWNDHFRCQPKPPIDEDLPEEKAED
How it was run: (§1)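 Rat brain cortex membranes (ADA-treated, 2 U/mL at 37 °C) preincubated 2.5 h with 0.5 nM [3H]CCPA. Dissociation then started with 100 μM CPA, with or without 10 μM test compound. Bound [3H]CCPA measured after 1 h.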

[2] = molecular target: T1, Adenosine receptor A1 (Rattus norvegicus); assay: Antagonistic activity expressed as percent displacement of 0.4 nM of [3H]DPCPX from adenosine A1 receptors in rat brain cortex membranes at 10 uM; format: functional, cell membranes; details: Membrane
How it was run: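 Rat brain cortex membranes (ADA-treated, 2 U/mL at 37 °C before storage; 30 μg/mL) incubated 1 h at 25 °C in 50 mM Tris/HCl pH 7.4 with 0.4 nM [3H]DPCPX and 10 μM compound. Nonspecific binding defined by 10 μM CPA. Result is percent displacement of radioligand; n = 3–5.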

[3] = molecular target: T2, Adenosine receptor A1 (Rattus norvegicus, UniProt P25099); assay: Enhanced 0.5 nM [3H]CCPA dissociation from adenosine A1 receptor of rat brain cortex membranes compared to 100 uM CPA
T2 sequence (P25099 whole entry): T1 sequence (whole entry)
How it was run: as §1, with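 “h. Percent decrease in dissociation scaled between control (0%) and 10 μM PD 81,723 as reference (100%); n = 3.” for “h.”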

SMILES | Enhancement [1] [%] | Antagonism [2] [%] | EC50 [3] [µM]
CCc1c(C)sc(N)c1C(=O)c1cccc(C(F)(F)F)c1 | 112 | 5.4 | 
Nc1sc2c(c1C(=O)c1ccc(Cl)cc1)CCN(Cc1ccccc1)C2 | 132 | 60.9 | 11.3
Nc1sc2c(c1C(=O)c1cccc(Cl)c1)CCCC2 | 92.7 | 50.6 | 10.5
CCc1c(C)sc(N)c1C(=O)c1ccccc1 | 31.4 | 12.6 | 
Cc1sc(N)c(C(=O)c2cccc(Cl)c2)c1C | 80.3 | 18.7 | 
Cc1sc(N)c(C(=O)c2ccc(Cl)cc2)c1C | 93.5 | 41 | 
Nc1sc2c(c1C(=O)c1cccc(I)c1)CCCC2 | 113 | 65.8 | 
Nc1sc2c(c1C(=O)c1ccccc1)CCN(Cc1cccc(Cl)c1)C2 | 106 | 80.1 | 15.1
Nc1sc2c(c1C(=O)c1ccc(Br)cc1)CCCC2 | 128 | 41.6 | 16.4
Nc1sc2c(c1C(=O)c1ccc(Cl)c(Cl)c1)CCCC2 | 151 | 34.7 | 6.2
Nc1sc2c(c1C(=O)c1ccccc1Cl)CCCC2 | 72.5 | 35.1 | 
Nc1sc2c(c1C(=O)c1ccc(C(=O)O)cc1)CCCC2 | 28.6 |  | 
Nc1sc2c(c1C(=O)c1ccc([N+](=O)[O-])cc1)CCCC2 | 33.9 | 19.5 | 
Nc1sc2c(c1C(=O)c1ccc(Cl)c(Cl)c1)CCN(Cc1ccccc1)C2 | 174 | 51 | 9.2
COC(=O)c1ccc(C(=O)c2c(N)sc3c2CCCC3)cc1 | 43.9 | 28.9 | 
CCc1c(C)sc(N)c1C(=O)c1cccc(Cl)c1 | 29.9 | 22.3 | 
Cc1sc(N)c(C(=O)c2cccc(C(F)(F)F)c2)c1C | 100 | 39.5 | 14.7
Nc1sc2c(c1C(=O)c1ccccc1)CCN(Cc1ccc(Cl)cc1)C2 | 69 | 52.2 | 
Cc1ccc(C(=O)c2c(N)sc3c2CCCC3)cc1 | 137 | 30.3 | 34.9
Nc1sc2c(c1C(=O)c1ccc(C(F)(F)F)cc1)CCCC2 | 131 | 56.7 | 4.7
Nc1sc2c(c1C(=O)c1cccc(C(F)(F)F)c1)CCCC2 | 122 | 32.2 | 6
Cc1sc(N)c(C(=O)c2ccccc2)c1C | 8 | 13.9 | 
Nc1sc2c(c1C(=O)c1ccc(Cl)cc1)CCCC2 [T-62] | 123 | 39.9 | 6.8
Nc1sc2c(c1C(=O)c1ccccc1)CCN(Cc1ccccc1)C2 | 52.8 | 67.1 | 
Nc1sc2c(c1C(=O)c1ccccc1)CCN(C(=O)c1ccccc1)C2 | 13.8 | 71.8 | 
Nc1sc2c(c1C(=O)c1ccccc1)CCN(Cc1ccc(Cl)c(Cl)c1)C2 | 57 | 4 | 
Nc1sc2c(c1C(=O)c1ccc(I)cc1)CCCC2 | 155 | 64.4 | 4.5
Nc1sc2c(c1C(=O)c1ccc(Cl)cc1)CCN(Cc1ccc(Cl)c(Cl)c1)C2 | 106 | 45.7 | 32
CCc1c(C)sc(N)c1C(=O)c1ccc(Cl)cc1 | 97.2 | 19.8 | 
Nc1sc2c(c1C(=O)c1ccccc1)CCCC2 | 47.2 | 34.7 | 
